Activity calls are given as the source filed them. The rule behind the calls is not given here.
Columns and labels:
[1] = molecular target: Serine/threonine-protein kinase 32B (Homo sapiens) (UniProt Q9NY57); assay: Binding affinity to wild-type human full length YANK2 (M1 to S414 residues) expressed in bacterial expression system assessed as residual binding level at 1 uM by Kinomescan method relative to control
Procedure, shortened: (§1)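 KINOMEscan competition binding against 468 purified kinases/mutants, test compound at 1 µM; residual binding relative to control.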

[2] = system: ALK tyrosine kinase receptor (Homo sapiens), Q9UM73 [L1196M]; assay: Binding affinity to wild-type human partial length ALK L1196M mutant (I1088 to E1409 residues) expressed in mammalian expression system assessed as residual binding level at 1 uM by Kinomescan method relative to control
Procedure, shortened: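 Single-concentration KINOMEscan (DiscoverX) binding screen at 1 μM against a panel of 468 purified kinases and mutants. The read-out is binding relative to control.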

EOL1 [3] = assay: Antitumor activity against human EOL-1 cells xenografted in nu/nu mouse assessed as tumor growth inhibition at 100 mg/kg/day, ip; format: functional; conditions: read-out: TGI
Procedure, shortened: (§2)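 Female nu/nu mice (6 weeks) given subcutaneous right-flank injection of 5 million EOL-1 cells in PBS/Matrigel 1:1. At 200–400 mm3 tumors, randomized to groups of 6 and dosed daily i.p. for 14 days at 25, 50 or 100 mg/kg/d in 0.5% methylcellulose/0.4% Tween80. Tumor volume = W²×L/2, measured daily.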

[4] = system: Receptor-type tyrosine-protein kinase FLT3 (Homo sapiens), P36888 [D835Y]; assay: Binding affinity to human partial length FLT3 D835Y mutant (Q580 to Y969 residues) expressed in bacterial expression system assessed as residual binding level at 1 uM by Kinomescan method relative to control
Procedure, shortened: (§3)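 Kinome-wide single-concentration binding screen (KINOMEscan) at 1 μM against a panel of 468 purified kinases and mutants. Read-out is relative binding of each kinase compared with control. Selectivity across the panel was summarised as an S(10) score.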

[5] = molecular target: Serine/threonine-protein kinase Sgk1 (Homo sapiens) (UniProt O00141); assay: Binding affinity to wild-type human partial length SGK (I60 to L431 residues) expressed in mammalian expression system assessed as residual binding level at 1 uM by Kinomescan method relative to control
[6] = molecular target: RAF proto-oncogene serine/threonine-protein kinase (Homo sapiens) (UniProt P04049); assay: Binding affinity to wild-type human partial length RAF1 (I330 to T640 residues) expressed in bacterial expression system assessed as residual binding level at 1 uM by Kinomescan method relative to control
[7] = molecular target: Tyrosine-protein kinase receptor TYRO3 (Homo sapiens) (UniProt Q06418); assay: Binding affinity to wild-type human partial length TYRO3 (S497 to T814 residues) expressed in bacterial expression system assessed as residual binding level at 1 uM by Kinomescan method relative to control
Sequence of Tyrosine-protein kinase receptor TYRO3 (Homo sapiens) (Q06418 whole entry, the tested form may be a part): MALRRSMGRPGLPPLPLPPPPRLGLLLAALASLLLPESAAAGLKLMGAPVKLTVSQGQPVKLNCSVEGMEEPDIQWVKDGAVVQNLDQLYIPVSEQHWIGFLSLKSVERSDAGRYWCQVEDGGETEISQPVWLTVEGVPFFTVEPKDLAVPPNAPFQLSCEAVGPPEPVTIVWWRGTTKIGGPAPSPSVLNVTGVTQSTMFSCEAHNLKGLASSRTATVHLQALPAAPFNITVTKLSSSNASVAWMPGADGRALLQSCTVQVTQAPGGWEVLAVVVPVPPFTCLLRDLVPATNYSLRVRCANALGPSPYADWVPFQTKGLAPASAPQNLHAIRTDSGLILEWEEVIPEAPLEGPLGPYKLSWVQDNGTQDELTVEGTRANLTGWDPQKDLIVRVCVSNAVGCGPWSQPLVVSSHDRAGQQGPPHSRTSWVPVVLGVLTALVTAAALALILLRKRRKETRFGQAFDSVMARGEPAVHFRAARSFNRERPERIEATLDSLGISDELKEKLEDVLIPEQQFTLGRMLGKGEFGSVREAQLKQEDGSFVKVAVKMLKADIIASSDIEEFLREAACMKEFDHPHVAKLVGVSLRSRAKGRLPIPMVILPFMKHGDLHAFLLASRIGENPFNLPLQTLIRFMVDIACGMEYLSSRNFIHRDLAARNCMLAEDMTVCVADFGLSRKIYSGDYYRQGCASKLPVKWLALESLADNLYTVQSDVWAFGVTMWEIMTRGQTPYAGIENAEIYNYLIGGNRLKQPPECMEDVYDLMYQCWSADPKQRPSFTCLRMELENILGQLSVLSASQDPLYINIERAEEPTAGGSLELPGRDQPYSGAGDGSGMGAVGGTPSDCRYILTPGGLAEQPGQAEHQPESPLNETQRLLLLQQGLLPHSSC

[8] = molecular target: Serine/threonine-protein kinase RIO3 (Homo sapiens) (UniProt O14730); assay: Binding affinity to wild-type human full length RIOK3 (M1 to E519 residues) expressed in bacterial expression system assessed as residual binding level at 1 uM by Kinomescan method relative to control; procedure, shortened: as §1
Sequence of Serine/threonine-protein kinase RIO3 (Homo sapiens) (O14730 whole entry, the tested form may be a part): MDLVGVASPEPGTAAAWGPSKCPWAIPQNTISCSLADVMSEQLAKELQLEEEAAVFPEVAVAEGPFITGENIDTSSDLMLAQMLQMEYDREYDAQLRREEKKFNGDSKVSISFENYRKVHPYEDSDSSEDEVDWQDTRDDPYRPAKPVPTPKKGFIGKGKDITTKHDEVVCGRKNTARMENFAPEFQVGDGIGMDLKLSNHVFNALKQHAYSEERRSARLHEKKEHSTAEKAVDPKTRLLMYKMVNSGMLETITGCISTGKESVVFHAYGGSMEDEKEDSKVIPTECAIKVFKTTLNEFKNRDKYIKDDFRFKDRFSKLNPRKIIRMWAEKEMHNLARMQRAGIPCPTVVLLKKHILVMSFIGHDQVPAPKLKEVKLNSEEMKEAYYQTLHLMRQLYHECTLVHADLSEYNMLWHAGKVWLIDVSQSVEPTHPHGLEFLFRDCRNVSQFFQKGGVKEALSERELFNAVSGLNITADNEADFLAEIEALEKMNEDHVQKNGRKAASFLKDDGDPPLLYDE

[9] = molecular target: Receptor tyrosine-protein kinase erbB-4 (Homo sapiens) (UniProt Q15303); assay: Binding affinity to wild-type human partial length ERBB4 (L690 to K994 residues) expressed in bacterial expression system assessed as residual binding level at 1 uM by Kinomescan method relative to control
[10] = molecular target: Serine/threonine-protein kinase N2 (Homo sapiens) (UniProt Q16513); assay: Binding affinity to wild-type human partial length PKN2 (E634 to C984 residues) expressed in bacterial expression system assessed as residual binding level at 1 uM by Kinomescan method relative to control
[11] = molecular target: Cyclin-dependent kinase 15 (Homo sapiens) (UniProt Q96Q40); assay: Binding affinity to wild-type human full length PFTAIRE2 (M1 to W384 residues) expressed in bacterial expression system assessed as residual binding level at 1 uM by Kinomescan method relative to control; procedure, shortened: as §1
EOL1 [12] = assay: Antitumor activity against human EOL-1 cells xenografted in nu/nu mouse assessed as reduction in tumor cell proliferation at 25 to 100 mg/kg/day, ip by KI-67-staining based microscopic analysis; format: functional, organism-based; procedure, shortened: as §2
[13] = molecular target: Protein kinase C iota type (Homo sapiens) (UniProt P41743); assay: Binding affinity to wild-type human partial length PRKCI (H215 to V587 residues) expressed in mammalian expression system assessed as residual binding level at 1 uM by Kinomescan method relative to control
Sequence of Protein kinase C iota type (Homo sapiens) (P41743 whole entry, the tested form may be a part): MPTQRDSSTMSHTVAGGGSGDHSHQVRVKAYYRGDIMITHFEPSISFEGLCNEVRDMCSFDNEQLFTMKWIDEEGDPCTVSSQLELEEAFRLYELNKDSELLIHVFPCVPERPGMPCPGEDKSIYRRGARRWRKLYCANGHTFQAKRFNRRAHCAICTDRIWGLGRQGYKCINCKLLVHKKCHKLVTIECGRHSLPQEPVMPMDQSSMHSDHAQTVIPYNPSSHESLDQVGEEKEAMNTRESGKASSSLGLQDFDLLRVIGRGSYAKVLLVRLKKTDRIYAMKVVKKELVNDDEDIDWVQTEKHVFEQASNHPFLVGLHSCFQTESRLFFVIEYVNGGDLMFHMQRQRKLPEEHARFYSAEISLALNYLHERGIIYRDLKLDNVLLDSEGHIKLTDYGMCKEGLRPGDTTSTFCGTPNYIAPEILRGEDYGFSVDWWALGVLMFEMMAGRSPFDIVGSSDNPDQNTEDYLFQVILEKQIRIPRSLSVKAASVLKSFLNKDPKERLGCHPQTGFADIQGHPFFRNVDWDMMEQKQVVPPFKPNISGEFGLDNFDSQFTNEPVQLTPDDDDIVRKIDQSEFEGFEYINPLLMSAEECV

[14] = molecular target: SNF-related serine/threonine-protein kinase (Homo sapiens) (UniProt Q9NRH2); assay: Binding affinity to wild-type human partial length SNRK (M1 to E339 residues) expressed in mammalian expression system assessed as residual binding level at 1 uM by Kinomescan method relative to control
[15] = molecular target: Epithelial discoidin domain-containing receptor 1 (Homo sapiens, UniProt Q08345); assay: Binding affinity to wild-type human partial length DDR1 (R565 to V876 residues) expressed in bacterial expression system assessed as residual binding level at 1 uM by Kinomescan method relative to control
Sequence of Epithelial discoidin domain-containing receptor 1 (Q08345 whole entry, the tested form may be a part): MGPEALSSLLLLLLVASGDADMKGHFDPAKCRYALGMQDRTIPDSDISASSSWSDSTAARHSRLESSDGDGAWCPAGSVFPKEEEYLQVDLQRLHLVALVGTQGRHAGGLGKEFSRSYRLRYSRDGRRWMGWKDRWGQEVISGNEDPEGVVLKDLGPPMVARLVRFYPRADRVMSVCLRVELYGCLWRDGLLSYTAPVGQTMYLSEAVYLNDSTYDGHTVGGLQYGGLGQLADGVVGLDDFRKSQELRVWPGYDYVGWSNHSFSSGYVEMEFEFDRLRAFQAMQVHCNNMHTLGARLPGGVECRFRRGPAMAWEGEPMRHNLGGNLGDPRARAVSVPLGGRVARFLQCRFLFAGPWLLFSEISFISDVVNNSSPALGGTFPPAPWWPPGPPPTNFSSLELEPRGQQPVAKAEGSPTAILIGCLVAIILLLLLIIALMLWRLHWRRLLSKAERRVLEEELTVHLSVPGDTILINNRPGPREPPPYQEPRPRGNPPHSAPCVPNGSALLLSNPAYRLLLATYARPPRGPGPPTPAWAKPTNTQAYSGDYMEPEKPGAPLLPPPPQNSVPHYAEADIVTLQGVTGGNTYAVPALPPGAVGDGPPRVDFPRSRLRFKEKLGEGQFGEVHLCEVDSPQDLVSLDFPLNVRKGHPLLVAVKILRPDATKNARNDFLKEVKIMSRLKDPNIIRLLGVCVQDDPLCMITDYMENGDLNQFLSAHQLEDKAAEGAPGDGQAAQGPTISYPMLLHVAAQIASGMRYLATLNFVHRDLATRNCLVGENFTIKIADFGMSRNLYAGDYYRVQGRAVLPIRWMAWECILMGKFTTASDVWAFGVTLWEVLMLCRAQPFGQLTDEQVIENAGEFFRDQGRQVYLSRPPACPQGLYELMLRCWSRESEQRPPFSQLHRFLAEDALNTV
Procedure, shortened: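 Kinome-wide competition binding screen against a panel of 468 purified kinases/mutants, with the test compound at a single concentration of 1 μM. Read-out is the relative binding activity of each kinase in the presence of compound.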

[16] = molecular target: Atypical kinase COQ8A, mitochondrial (Homo sapiens) (UniProt Q8NI60); assay: Binding affinity to wild-type human full length ADCK3 (M280 to Q647 residues) expressed in bacterial expression system assessed as residual binding level at 1 uM by Kinomescan method relative to control
Sequence of Atypical kinase COQ8A, mitochondrial (Homo sapiens) (Q8NI60 163-647 limits assumed): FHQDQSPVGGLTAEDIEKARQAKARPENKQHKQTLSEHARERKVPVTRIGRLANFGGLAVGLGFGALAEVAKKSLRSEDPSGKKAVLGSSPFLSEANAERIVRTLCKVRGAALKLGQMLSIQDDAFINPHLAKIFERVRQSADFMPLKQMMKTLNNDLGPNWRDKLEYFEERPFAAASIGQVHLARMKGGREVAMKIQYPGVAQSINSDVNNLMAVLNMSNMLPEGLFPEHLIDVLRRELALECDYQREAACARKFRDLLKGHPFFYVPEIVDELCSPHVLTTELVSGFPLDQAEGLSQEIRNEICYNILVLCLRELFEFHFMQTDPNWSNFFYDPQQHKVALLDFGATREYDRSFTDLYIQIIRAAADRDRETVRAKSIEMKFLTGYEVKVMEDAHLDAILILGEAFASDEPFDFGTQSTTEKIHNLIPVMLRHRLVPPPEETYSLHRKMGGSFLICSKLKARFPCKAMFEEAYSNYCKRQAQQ
Procedure, shortened: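 Single-concentration (1 μM) competition-binding screen run by KINOMEscan against a panel of 468 purified kinases and mutants. The read-out is the relative binding activity of the test compound to each kinase.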

[17] = molecular target: Ephrin type-A receptor 7 (Homo sapiens) (UniProt Q15375); assay: Binding affinity to wild-type human partial length EPHA7 (Y608 to S912 residues) expressed in bacterial expression system assessed as residual binding level at 1 uM by Kinomescan method relative to control
[18] = molecular target: Serine/threonine-protein kinase SIK2 (Homo sapiens) (UniProt Q9H0K1); assay: Binding affinity to wild-type human full length SIK2 (M1 to N926 residues) expressed in bacterial expression system assessed as residual binding level at 1 uM by Kinomescan method relative to control; procedure, shortened: as §1
Sequence of Serine/threonine-protein kinase SIK2 (Homo sapiens) (Q9H0K1 whole entry, looked up, the tested form may be a part): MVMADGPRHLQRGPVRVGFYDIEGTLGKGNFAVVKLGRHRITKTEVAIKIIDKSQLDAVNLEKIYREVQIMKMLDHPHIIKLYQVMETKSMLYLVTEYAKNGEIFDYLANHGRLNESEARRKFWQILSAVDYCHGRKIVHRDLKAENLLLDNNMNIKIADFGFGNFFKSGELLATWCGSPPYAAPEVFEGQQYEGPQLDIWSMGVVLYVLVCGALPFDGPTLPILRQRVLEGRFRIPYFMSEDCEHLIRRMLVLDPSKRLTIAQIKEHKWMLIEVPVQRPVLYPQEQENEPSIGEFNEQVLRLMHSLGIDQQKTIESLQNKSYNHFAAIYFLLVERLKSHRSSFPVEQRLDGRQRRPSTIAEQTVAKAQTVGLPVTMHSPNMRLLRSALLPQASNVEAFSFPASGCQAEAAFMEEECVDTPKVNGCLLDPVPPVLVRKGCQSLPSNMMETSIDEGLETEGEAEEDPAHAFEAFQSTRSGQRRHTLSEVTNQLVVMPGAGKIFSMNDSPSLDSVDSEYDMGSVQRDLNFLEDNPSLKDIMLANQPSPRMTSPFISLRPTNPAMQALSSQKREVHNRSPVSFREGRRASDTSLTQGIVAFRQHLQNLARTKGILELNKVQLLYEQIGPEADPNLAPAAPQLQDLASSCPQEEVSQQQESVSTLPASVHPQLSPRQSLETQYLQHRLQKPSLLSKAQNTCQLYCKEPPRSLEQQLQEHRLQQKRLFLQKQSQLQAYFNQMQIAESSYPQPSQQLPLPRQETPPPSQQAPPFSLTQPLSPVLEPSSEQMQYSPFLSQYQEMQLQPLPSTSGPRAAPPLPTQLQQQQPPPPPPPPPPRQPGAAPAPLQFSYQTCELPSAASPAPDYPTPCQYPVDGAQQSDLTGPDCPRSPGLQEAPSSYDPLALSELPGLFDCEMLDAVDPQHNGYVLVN

[19] = system: Tyrosine-protein kinase ABL1 (Homo sapiens), P00519 [T315I]; assay: Binding affinity to human non-phosphorylated ABL1 T315I mutant (S229 to K512 residues) expressed in mammalian expression system assessed as residual binding level at 1 uM by Kinomescan method relative to control; procedure, shortened: as §3

Sequence of Serine/threonine-protein kinase 32B (Homo sapiens) (Q9NY57 whole entry, the tested form may be a part): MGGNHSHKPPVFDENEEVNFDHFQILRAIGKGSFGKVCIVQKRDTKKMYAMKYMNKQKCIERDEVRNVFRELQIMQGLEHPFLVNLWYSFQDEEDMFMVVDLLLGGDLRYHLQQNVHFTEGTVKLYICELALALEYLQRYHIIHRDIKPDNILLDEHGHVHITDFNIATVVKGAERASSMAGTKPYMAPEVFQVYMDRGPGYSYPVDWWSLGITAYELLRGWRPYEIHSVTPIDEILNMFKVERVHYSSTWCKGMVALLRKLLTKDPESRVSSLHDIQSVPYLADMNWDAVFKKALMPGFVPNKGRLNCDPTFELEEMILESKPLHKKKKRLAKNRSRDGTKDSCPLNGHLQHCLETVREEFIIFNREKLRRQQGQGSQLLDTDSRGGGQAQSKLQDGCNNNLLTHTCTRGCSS

Cc1ccc(NC(=O)c2ccc(CN(CCN(C)C)C(=O)c3cccnc3)cc2)cc1Nc1nccc(-c2cccnc2)n1
Activity [1]: 82% | Activity [2]: 100% | inhibition in vivo at 100 mg/kg/day (EOL1 [3]): 100% | Activity [4]: 95% | Activity [5]: 100% | Activity [6]: 100% | Activity [7]: 85% | Activity [8]: 69% | Activity [9]: 85% | Activity [10]: 96% | Activity [11]: 87% | Activity (EOL1 [12]): Active | Activity [13]: 100% | Activity [14]: 100% | Activity [15]: 3.9% | Activity [16]: 100% | Activity [17]: 100% | Activity [18]: 87% | Activity [19]: 100%
